Tested on: MS2 coat protein
Assay: apparent Kd, MS2 coat protein; higher = weaker binding; RNA-MaP array; FMN 200 µM where present
Outline: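 On Illumina sequencing-chip clusters, designs were transcribed by stalled E. coli RNA polymerase and titrated with SNAP-549-labelled MS2 coat protein (0.7 or 1.5 nM, doubling to 3 µM), without and then with constant ligand, in 100 mM Tris-HCl pH 7.5, 80 mM KCl, 4 mM MgCl2, BSA, DTT, yeast tRNA and Tween-20. Apparent Kd is the median of filtered per-cluster curve fits to green signal normalised to red-channel RNA signal and control-cluster median Fmax.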

[1] = designed as: ON switch for flavin mononucleotide, no ligand
[2] = ligand present: flavin mononucleotide, designed as: ON switch for flavin mononucleotide
[3] = designed as: OFF switch for flavin mononucleotide, no ligand
[4] = ligand present: flavin mononucleotide, designed as: OFF switch for flavin mononucleotide

UGCCUGAGUCGAGGAUAUUAUGGAUCCUCUAAUACAUGAGGAUCACCCAUGUAAUUAAUUAUACAUGAGAAGGUGACUCAGGCU
apparent Kd [1]: 0.529 µM
apparent Kd [2]: 0.488 µM

UUAUUUAUGUAAGGAUAUCGAUUAUAUACACAUCCGACAUGAGGAUCACCCAUGUUUUAUUUUUUCGAGAAGGUACAUUGUCGG
apparent Kd [1]: 0.0765 µM
apparent Kd [2]: 0.0747 µM

GUGGGUCGGGAGGAUAUUCGGGCUCAUGGGCUUGGAGAAGGCUCGACAUGAGGAUCACCCAUGUAAGUGUUCUU
apparent Kd [3]: 0.05 µM
apparent Kd [4]: 0.621 µM

CAAUGCCUGUCGAUGCUCGACAUGAGGAUCACCCAUGUAUAGCAGGAUAUGCAGAACUGACUCGUGCAGAAGGGCUAUACCUAA
apparent Kd [3]: 0.0258 µM
apparent Kd [4]: 0.0611 µM

GUCAUGUUAGGAUAUCUAACAUGUGACUUCGGUCACUGUCCAGAGAAGGAACAUGAGGAUCACCCAUGUUGGAC
apparent Kd [3]: 0.0147 µM
apparent Kd [4]: 0.0159 µM

AGUUGGCGAGGAUAUACAUGAGGAUCACCCAUGUGAGAGAUACUAGUGAGGUCGAUUGGUAGAAGGCGCUGACA
apparent Kd [3]: 0.132 µM
apparent Kd [4]: 0.106 µM

CAUCUGUGAGGAUAUGGUGAGUAGUGCCUGAGCGCUGCUCACCAGAAGGCACAUGAGGAUCACCCAUGUAUGAA
apparent Kd [3]: 0.0526 µM
apparent Kd [4]: 0.214 µM

CUGUUCACCAGUGGGCGACCACAUGAGGAUCACCCAUGUAGGGAGGAUAUGCCCGCGCAGCUGUAGCAGAAGGCCCUGCAAAUC
apparent Kd [3]: 0.0212 µM
apparent Kd [4]: 0.125 µM

GUGGCACAUGAGGAUCACCCAUGUAGGUAGAACAUAGGAUAUCACCAACAAAAUACCUGGUGAGAAGGAUGAUGCC
apparent Kd [1]: 0.166 µM
apparent Kd [2]: 0.0598 µM

UGAGGACAUGAGGAUCACCCAUGUAGGCCACAAUCAGGAUAUGCAUUAAGGUACCUAAGAGUAGAAGGGAUUCGAG
apparent Kd [1]: 0.0821 µM
apparent Kd [2]: 0.0756 µM

UUAUUAUAUGUAGGAUAUGCAUAUUAUUAUUAUGCAGAAGGACAUGAGGAUCACCCAUGUAUAUUAUUGUUAUAUAUUAUAUAU
apparent Kd [3]: 0.0248 µM
apparent Kd [4]: 0.0393 µM

CGCUAAGAUGGGUUUAAUGGAGCAUAGGAUAUGCUUGUACAUGAGGAUCACCCAUGUUAUAUUGUGCAGAAGGGUGCAUUUGCG
apparent Kd [1]: 0.457 µM
apparent Kd [2]: 0.158 µM

GUGCCUUGGGAGAAGGCCGAUAGCAAAGCUAUCGGAGGAUAUCCAUACCGGAAACGGACAUGAGGAUCACCCAUGUGGCACAAA
apparent Kd [1]: 0.0163 µM
apparent Kd [2]: 0.0076 µM

UUAAUUAAUUAAUUAUACAUGAGGAUCACCCAUGUAAGUGAUCAGGAUAUCAGCUCGAAUAGAGCUGAGAAGGGAUACAUGUAA
apparent Kd [1]: 0.199 µM
apparent Kd [2]: 0.111 µM

AGUUCUUGUGAAGGAUAUACGGCGGGUCGCGCAGUAGAAGGUCACAUGAGGAUCACCCAUGUCGACAAUGUGCAGUAUCGACAA
apparent Kd [3]: 0.135 µM
apparent Kd [4]: 0.271 µM

UCCUCACAUGAGGAUCACCCAUGUUAGGAUAUCUCGGUGCCCUGCAGGCAGUGGCACCAGAGAAGGAACGUGCA
apparent Kd [3]: 0.0212 µM
apparent Kd [4]: 0.0221 µM

GCCGGGUAGGCAGGAUAUCCUCGCGCAAACACAUGAGGAUCACCCAUGUACACAAAACGUGAUAUGGAGAAGGGCUGACCCGCA
apparent Kd [1]: 0.0339 µM
apparent Kd [2]: 0.00584 µM

UAUAUAUAGUAAGGAUAUGUAUCUAUUUUAUAAACAGAAGGUACUGACAUGAGGAUCACCCAUGUUUUAGUGUGGGCAUGUAGA
apparent Kd [3]: 0.0922 µM
apparent Kd [4]: 0.114 µM

CGAGGCGUACAUGAGGAUCACCCAUGUACCUAACAACAAAGCAAGGAUAUCCUGGCUAUAAUACAGGAGAAGGUGUGGUCCUUA
apparent Kd [2]: 0.177 µM

GCGAUUUUGUAAGGAUAUACACCAGUUUCAAGUGUAGAAGGUACUUACAUGAGGAUCACCCAUGUAUACUUGGAUAAUAGUCGC
apparent Kd [1]: 0.0174 µM
apparent Kd [2]: 0.0175 µM

UCGCGGGUGCAGAAGGGAUAGGCCUAUUGUCGUGGUGUCCAAACUUAACAUGAGGAUCACCCAUGUCAGGAUAUGCCCACGCGA
apparent Kd [3]: 0.0739 µM
apparent Kd [4]: 0.117 µM

UGUAUUAAUGGAGGAUAUCGAUAUCAAACAUGAGGAUCACCCAUGUUGAGGAUCACCCAUGUCCAUGAGAAGGCCGGCGUACUU
apparent Kd [1]: 0.0344 µM
apparent Kd [2]: 0.0328 µM

AUCCUGCGAGGAUAUACAUAGUUUUUUUCGUUUUGACUCGAACAUGAGGAUCACCCAUGUAGAAGGUGCUUCAC
apparent Kd [3]: 0.0595 µM
apparent Kd [4]: 0.056 µM

AGUCUGCGAGGAUAUACAUGAGGAUCACCCAUGUGCGAAGAACUAGUGAGGUCGAUUGGUAGAAGGCGCGGACA
apparent Kd [3]: 0.297 µM
apparent Kd [4]: 0.0303 µM

Source: the EternaBench riboswitch data
